Measured values as given in ChEMBL document CHEMBL1124367, “Design, synthesis, and testing of potential antisickling agents. 7. Ethacrynic acid analogues” (J Med Chem, 1989).

How the values were obtained:
[1] = (§1) Solubility ratio of the sickle cell haemoglobin with compound to sickle cell haemoglobin with out compound at 9 mM; assay type: ADME; settings: 9000 µM
Outline: (§2)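 HbS purified from red cells by DEAE-Sephacel chromatography and held in 150 mM phosphate, pH 7.4. Compound was added as its sodium salt in 0.15 M phosphate, pH 7.4, and incubated with HbS overnight at 4°C. Samples were sealed in EPR tubes and spun at 150000 g for 2.5 h at 35°C.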

[2] = Solubility ratio of the sickle cell haemoglobin with compound to sickle cell haemoglobin with out compound at 7 mM; assay type: ADME; settings: 7000 µM; outline: as §2
[3] = Solubility ratio of the sickle cell haemoglobin with compound to sickle cell haemoglobin with out compound at 3 mM; assay type: ADME; settings: 3000 µM; outline: as §2
[4] = Solubility ratio for sickle cell haemoglobin in presence and absence of compound; assay type: ADME; outline: as §2
[5] = as §1; assay type: ADME; settings: 9000 µM; remark: listed apart in the source
Outline: as §2, with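 “4°C. Sodium dithionite was then added (final 58.88 mM, final HbS about 24 g%).” for “4°C.”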

[6] = test system: Canis familiaris; test: Diuretic activity of compound measured in dog urine after intravenous administration of 5 mg/kg
[7] = Solubility ratio of the sickle cell haemoglobin with compound to sickle cell haemoglobin with out compound at 10 mM; assay type: ADME; settings: 10000 µM
Outline: as §2, with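 “4°C. Sodium dithionite was then added (final 58.88 mM, final HbS about 24 g%).” for “4°C.”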

[8] = test system: Canis familiaris; test: Diuretic activity of compound measured in dog urine after intravenous injection of 5 mg/kg; assay type: functional, Canis lupus familiaris
[9] = Solubility ratio of the sickel cell haemoglobin with compound to sickle cell haemoglobin with out compound at 3 mM; assay type: ADME; settings: 3000 µM
Outline: as §2, with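 “4°C. Sodium dithionite was then added (final 58.88 mM, final HbS about 24 g%).” for “4°C.”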

[10] = Solubility ratio of the sickell cell haemoglobin with compound to sickle cell haemoglobin with out compound at 9 mM; assay type: ADME; settings: 9000 µM
Outline: as §2, with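 “4°C. Sodium dithionite was then added (final 58.88 mM, final HbS about 24 g%).” for “4°C.”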

[11] = Solubility ratio of the sickell cell haemoglobin with compound to sickle cell haemoglobin with out compound at 7 mM; assay type: ADME; settings: 7000 µM
Outline: as §2, with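 “4°C. Sodium dithionite was then added (final 58.88 mM, final HbS about 24 g%).” for “4°C.”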

[12] = Solubility ratio of the sickell cell haemoglobin with compound to sickle cell haemoglobin with out compound at 5 mM; assay type: ADME; settings: 5000 µM
Outline: as §2, with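 “4°C. Sodium dithionite was then added (final 58.88 mM, final HbS about 24 g%).” for “4°C.”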

[13] = Solubility ratio of the sickle cell haemoglobin with compound to sickell cell haemoglobin with out compound at 10 mM; assay type: ADME; settings: 10000 µM
Outline: as §2, with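 “4°C. Sodium dithionite was then added (final 58.88 mM, final HbS about 24 g%).” for “4°C.”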

[14] = Solubility ratio of the sickle cell haemoglobin with compound to sickell cell haemoglobin with out compound at 5 mM; assay type: ADME; settings: 5000 µM
Outline: as §2, with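 “4°C. Sodium dithionite was then added (final 58.88 mM, final HbS about 24 g%).” for “4°C.”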

[15] = Solubility ratio of the sickle cell haemoglobin with compound to sickle cell haemoglobin without compound at 5 mM; assay type: ADME; settings: 5000 µM
Outline: as §2, with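 “4°C. Sodium dithionite was then added (final 58.88 mM, final HbS about 24 g%).” for “4°C.”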

Structure (SMILES) | Solubility ratio [1] | Solubility ratio [2] | Solubility ratio [3] | Solubility ratio [4] | Diuretic activity [8] | other results
O=C(c1cccs1)c1cc2c(c(Cl)c1Cl)OC(C(=O)O)C2 (stereo unspecified) |  |  |  | 1.076 |  | Diuretic activity [6]: 0; Solubility ratio [7]: 1.08
CCC1=C(c2ccc(OCCCC(=O)O)c(Cl)c2Cl)OC(CC)(C(=O)c2ccc(OCCCC(=O)O)c(Cl)c2Cl)CC1 (stereo unspecified) | 1.039 |  |  | 1.059 |  | 
C=C(CC)C(=O)c1c(Cl)cc(Cl)cc1OCC(=O)O | 1.129 | 1.103 | 1.048 | 1.08 |  | 
CC(C)C(Br)C(=O)c1ccc(OCC(=O)O)c(Cl)c1Cl (stereo unspecified) |  |  |  | 0.966 | 3 | Solubility ratio [7]: 0.983
C=C(CC)C(=O)c1ccc(OCCCC(=O)NCC(=O)O)c(Cl)c1Cl | 1.309 | 1.287 | 1.107 | 1.224 |  | 
CC/C(=C/c1ccc(OCC(=O)O)c(OC)c1)[N+](=O)[O-] | 1.207 | 1.159 | 1.085 | 1.128 |  | 
C/C(=C/c1ccc(OCC(=O)O)cc1)[N+](=O)[O-] | 1.099 | 1.075 | 1.038 | 1.076 | 1 | 
C=C(CC)C(=O)c1ccc(OCCCCCC(=O)O)c(Cl)c1Cl | 1.164 | 1.125 |  | 1.086 |  | Solubility ratio [9]: 1.063
CC1(C2CCCC2)Cc2cc(OCC(=O)O)c(Cl)c(Cl)c2C1=O (stereo unspecified) |  |  |  | 1.01 |  | Diuretic activity [6]: 2; Solubility ratio [7]: 1.015
CC(=O)C(=Cc1ccc(OCC(=O)O)c(Cl)c1Cl)C(C)=O |  |  |  |  | 6 | 
CCC1=C(c2ccc(OCC(=O)O)c(Cl)c2Cl)OC(CC)(C(=O)c2ccc(OCC(=O)O)c(Cl)c2Cl)CC1 (stereo unspecified) |  |  |  |  | 0 | Solubility ratio [13]: 0.996; Solubility ratio [14]: 0.993
CC/C(=C/c1ccc(OCC(=O)O)c(Cl)c1Cl)[N+](=O)[O-] | 1.131 | 1.096 | 1.051 | 1.086 |  | 
C=CC(=O)c1ccc(OCC(=O)O)c(Cl)c1Cl | 1.095 | 1.067 | 1.033 | 1.06 |  | 
CCC1=Cc2cc(OCC(=O)O)c(Cl)c(Cl)c2C1=O | 1.12 | 1.103 | 1.074 | 1.09 | 5 | 
CCC(C)C(=O)c1ccc(OCC(=O)O)c(Cl)c1Cl (stereo unspecified) |  |  |  |  | 2 | Solubility ratio [7]: 1.088; Solubility ratio [15]: 1.061
CCC(C(=O)c1ccc(OCC(=O)O)c(Cl)c1Cl)S(C)(=O)=O (stereo unspecified) |  |  |  |  |  | Solubility ratio [13]: 1.052; Solubility ratio [14]: 1.029
C=C(CC)C(=O)c1ccc(OCC(=O)O)c(Cl)c1Cl [ETHACRYNIC ACID] | 1.184 | 1.151 | 1.07 | 1.125 | 6 | 
CC1(c2ccccc2)Cc2cc(OCC(=O)O)c(Cl)c(Cl)c2C1=O (stereo unspecified) [INDACRINONE] |  |  |  | 0.989 |  | Diuretic activity [6]: 3; Solubility ratio [7]: 1

Further lines, with some results ahead:

Solubility ratio [1] | Solubility ratio [2] | Solubility ratio [3] | Solubility ratio [4] | Structure (SMILES) | Diuretic activity [8] | other results
1.202 | 1.147 | 1.08 | 1.127 | C=C(CC)C(=O)c1ccc(OC2(C(=O)O)CCC2)c(Cl)c1Cl |  | 
1.143 | 1.099 | 1.057 | 1.085 | C=C(CCC)C(=O)c1ccc(OC2(C(=O)O)CCC2)c(Cl)c1Cl |  | 
 | 1.106 | 1.052 | 1.1 | CC/C(=C/c1ccc(C(=O)O)cc1Cl)[N+](=O)[O-] |  | Solubility ratio [5]: 1.15
1.149 | 1.155 | 1.082 | 1.115 | C=C(CCC)C(=O)c1ccc(OCCCC(=O)O)c(Cl)c1Cl |  | 
 |  |  | 1.018 | CCC(CN(C)C)C(=O)c1ccc(OCC(=O)O)c(Cl)c1Cl.Cl (stereo unspecified) | 4 | Solubility ratio [7]: 1.168
1.308 | 1.2 | 1.081 | 1.129 | C=C(CC)C(=O)c1ccc(OCCCCC(=O)O)c(Cl)c1Cl |  | 
1.113 | 1.089 | 1.073 | 1.077 | C=C(CC)C(=O)c1ccc(OCCN(CC)CC)c(Cl)c1Cl |  | 
 |  | 1.112 |  | C=C(CC)C(=O)c1ccc(OCCC(=O)O)c(Cl)c1Cl |  | Solubility ratio [10]: 1.302; Solubility ratio [11]: 1.188; Solubility ratio [12]: 1.145
1.196 | 1.168 | 1.084 | 1.122 | C=C(CC)C(=O)c1ccc(OCCCC(=O)O)c(Cl)c1Cl |  | 
 |  |  | 0.961 | CC1(C2CCCC2)Cc2cc(OCCCC(=O)O)c(Cl)c(Cl)c2C1=O (stereo unspecified) |  | Solubility ratio [7]: 1.006
1.078 | 1.062 | 1.017 | 1.033 | C/C=C(\CC)C(=O)c1ccc(OCC(=O)O)c(Cl)c1Cl | 5 | 
 |  |  | 1.016 | CCC(SC)C(=O)c1ccc(OCC(=O)O)c(Cl)c1Cl (stereo unspecified) |  | Solubility ratio [7]: 1.073
1.327 | 1.222 | 1.109 | 1.145 | C=C(CC)C(=O)c1ccc(OCC(=O)NCC(=O)O)c(Cl)c1Cl | 3 | 
1.237 | 1.183 | 1.05 | 1.094 | C=C(CC)C(=O)c1ccc(OC(C)(C)C(=O)O)c(Cl)c1Cl | 0 | 
